The target in one data set is T1, Estrogen receptor (Homo sapiens, UniProt P03372).
T1 sequence (P03372 whole entry): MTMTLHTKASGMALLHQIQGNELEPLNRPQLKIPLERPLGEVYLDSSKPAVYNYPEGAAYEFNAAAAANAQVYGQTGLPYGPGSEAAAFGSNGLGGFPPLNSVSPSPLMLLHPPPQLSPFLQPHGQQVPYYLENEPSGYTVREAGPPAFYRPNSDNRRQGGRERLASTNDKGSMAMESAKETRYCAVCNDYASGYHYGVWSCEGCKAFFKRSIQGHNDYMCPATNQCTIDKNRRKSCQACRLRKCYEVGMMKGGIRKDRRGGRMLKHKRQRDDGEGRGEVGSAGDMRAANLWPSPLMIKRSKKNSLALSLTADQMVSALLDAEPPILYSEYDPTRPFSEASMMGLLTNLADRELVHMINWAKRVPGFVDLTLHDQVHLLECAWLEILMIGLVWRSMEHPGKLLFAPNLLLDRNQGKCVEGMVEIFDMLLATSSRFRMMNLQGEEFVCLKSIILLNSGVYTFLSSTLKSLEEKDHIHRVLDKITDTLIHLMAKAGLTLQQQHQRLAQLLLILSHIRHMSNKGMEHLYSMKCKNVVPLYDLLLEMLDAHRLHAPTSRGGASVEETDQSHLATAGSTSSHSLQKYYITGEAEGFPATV
Put plainly: Displacement of fluorescent estrogen ligand from recombinant human full length untagged ERalpha expressed in baculovirus infected insect cells incubated in dark for 2 hrs by Beacon single-tube fluorescent polarization assay.

In another data set the target is Estrogen receptor beta (Homo sapiens, UniProt Q92731). Put plainly: Displacement of fluorescent estrogen ligand from recombinant human full length untagged ERbeta expressed in baculovirus infected insect cells incubated in dark for 2 hrs by Beacon single-tube fluorescent polarization assay.
Sequence of Estrogen receptor beta (Q92731 whole entry): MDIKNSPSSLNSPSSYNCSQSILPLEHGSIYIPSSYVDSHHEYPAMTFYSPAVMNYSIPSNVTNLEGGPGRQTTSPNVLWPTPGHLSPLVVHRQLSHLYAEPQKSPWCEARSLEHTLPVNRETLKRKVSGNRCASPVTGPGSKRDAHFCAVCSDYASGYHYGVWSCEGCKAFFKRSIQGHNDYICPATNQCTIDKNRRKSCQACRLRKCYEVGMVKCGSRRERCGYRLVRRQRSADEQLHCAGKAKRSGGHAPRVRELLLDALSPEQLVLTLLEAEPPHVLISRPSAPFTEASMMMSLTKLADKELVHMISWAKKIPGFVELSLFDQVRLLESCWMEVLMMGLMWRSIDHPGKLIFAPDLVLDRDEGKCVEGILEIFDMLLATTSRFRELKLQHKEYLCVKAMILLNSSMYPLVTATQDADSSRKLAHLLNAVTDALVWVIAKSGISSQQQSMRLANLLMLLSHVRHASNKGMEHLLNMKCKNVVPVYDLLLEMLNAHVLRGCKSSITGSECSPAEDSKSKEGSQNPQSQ
Data set [1] concerns MCF7. Put plainly: Antiproliferative activity against human MCF7 cells assessed as inhibition of cell viability after 72 hrs by MTT assay. It counts as functional, cell-based. Particulars: MCF7, 72 h. A digest of the protocol:
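MCF-7 cells grown in Eagle's MEM with 10% fetal calf serum, 2 mM L-glutamine, penicillin/streptomycin and 1% non-essential amino acids. Seeded at 2.5×10^4 cells/mL, 24 h at 37 °C, 5% CO2. Dosed from ethanol stocks at 1 nM–100 μM final (vehicle 1% v/v ethanol), 72 h. MTT 1 mg/mL for 2 h in dark, DMSO solubilisation, absorbance 595 nm. Viability relative to vehicle; mean ± S.E.M., at least two experiments in triplicate.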

The subject of data set [2] is MCF7. Description: Toxicity in human MCF7 cells assessed as cell death at 10 uM incubated for 72 hrs by LDH assay relative to control. Particulars: mcf7, 72 h. The class given is cell-based. In short, it runs like this:
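LDH release assay (CytoTox 96). MCF-7 cells seeded at 1×10^4 cells/well for 24 h, dosed with ethanol vehicle (1% v/v) and incubated 72 h. Medium mixed with substrate for 20 min at room temperature in dark, stopped, absorbance read at 490 nm. Lysis is percent of a lysis-solution control (100% lysis, 45 min); three experiments in triplicate, mean ± SEM.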

Data set [3] can be described thus: Chemical stability of the compound in pH 7.4 phosphate buffer assessed as half life by HPLC method. The class given is physicochemical. A digest of the protocol:
(§1)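 Stock of 5 mg compound in 10 mL mobile phase; 30 μL diluted into 1 mL phosphate buffer (pH 4, 7.4 or 9, British Pharmacopoeia). Injected immediately and sampled at 0, 5, 30, 60, 90, 120 min and 21 h. HPLC with UV detection at 254 nm, acetonitrile:water 80:20 mobile phase, 1 mL/min over 10 min.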

A short description of data set [4]: Chemical stability of the compound in phosphate buffer at pH 4 assessed as compound remaining after 30 mins by HPLC method. The class given is physicochemical. Particulars: read-out: Stability. A digest of the protocol: as §1
Data set [5] in a line: Stability in human plasma assessed as half life by HPLC method. It counts as ADME, cell-free. In short, it runs like this: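 Human blood plasma (2.0 mL) mixed with PBS containing 10% DMSO (1.6 mL) and pre-warmed to 37 °C. Compound added as 400 μL of a 1.0 mg/mL stock. Aliquots of 100 μL quenched in 900 μL acetonitrile, centrifuged and filtered. Sampled every 15 min for 1 h, then hourly to 3 h, plus 24 h. C18 reverse-phase HPLC at 25 °C, H2O:ACN:MeOH mobile phase, 1.0 mL/min.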

Data set [6] is described as follows: Chemical stability of the compound in pH 9 phosphate buffer assessed as half life by HPLC method. The class given is physicochemical. A digest of the protocol: as §1

Usually IC50 stands for the concentration that gives 50% inhibition. Consider `CCOC(=O)C1=C(N)Oc2cc(O)ccc2C1c1ccccc1` (configuration not stated), for which the results for the IC50 on Estrogen receptor, on Estrogen receptor beta and in the data set on MCF7 [1] were 2.36 µM, 0.61 µM and greater than 100 µM, respectively.
For `CCOC(=O)C1=C(N)Oc2cc(O)ccc2C1c1ccc(OC)c(OC)c1` (configuration not stated), in the data set on MCF7 [1], the IC50 is greater than 100 µM.
With `N#CC1=C(N)Oc2cc(O)ccc2C1c1ccccc1` (configuration not stated), the IC50 at Estrogen receptor was greater than 10 µM; at Estrogen receptor beta, 8.39 µM; in the data set with MCF7 [1], greater than 100 µM.
For `N#CC1=C(N)Oc2cc(O)ccc2C1c1ccc(OCCN2CCCCC2)cc1` (configuration not stated), the IC50 on Estrogen receptor was determined as 1.47 µM; on Estrogen receptor beta, 10.4 µM; in the data set on MCF7 [1], 23.2 µM.
The matching figures for `COC(=O)C1=C(N)Oc2cc(O)ccc2C1c1ccccc1` (configuration not stated): 3.3 µM, 1.59 µM and 10.8 µM.
The matching figures for `CCOC(=O)C1=C(N)Oc2cc(O)ccc2C1c1ccc(OCc2ccccc2)cc1` (configuration not stated): 40.3 µM, greater than 100 µM and 4.5 µM.
Regarding `N#CC1=C(N)Oc2cc(O)ccc2C1c1ccc(OCCN2CCCC2)cc1` (configuration not stated), the IC50 on Estrogen receptor was 0.89 µM; on Estrogen receptor beta it was greater than 10 µM; with MCF7 [1] it was greater than 50 µM.
Take `COC(=O)C1=C(N)Oc2cc(O)ccc2C1c1ccc(OCCN2CCCC2)cc1` (configuration not stated): the IC50 at Estrogen receptor was found to be 0.02 µM; at Estrogen receptor beta it was 0.35 µM; in the data set on MCF7 [1], 19.6 µM. Moreover, the Activity in the data set with MCF7 [2] stood at 0%.
For orientation: half-life means the time in which the quantity being followed falls by half. Take `CCCCOC(=O)C1=C(N)Oc2cc(O)ccc2C1c1ccc(OCCN2CCCCC2)cc1` (configuration not stated): the half-life in data set [3], in data set [5] and in data set [6] was greater than 24 h each time. The IC50 on Estrogen receptor amounted to 0.03 µM; on Estrogen receptor beta it was 2.35 µM; with MCF7 [1] it was 31.8 µM. Moreover, in data set [4], the remaining at 0.5 h amounted to 32%.
Regarding `CCOC(=O)C1=C(N)Oc2cc(O)ccc2C1c1ccc(O)cc1` (configuration not stated), the IC50 in the data set on MCF7 [1] is greater than 100 µM.
As to `COC(=O)C1=C(N)Oc2cc(O)ccc2C1c1ccc(OCCN2CCOCC2)cc1` (configuration not stated), the results for the IC50 on Estrogen receptor, on Estrogen receptor beta and in the data set on MCF7 [1] were 109 µM, 0.63 µM and greater than 100 µM, respectively.
Turning to `CC(C)(C)OC(=O)C1=C(N)Oc2cc(O)ccc2C1c1ccc(OCCN2CCCCC2)cc1` (configuration not stated), the figures for the IC50 on Estrogen receptor, on Estrogen receptor beta and in the data set on MCF7 [1] were 0.09 µM, 0.37 µM and 2.65 µM, respectively.
Consider `CCOC(=O)C1=C(N)Oc2cc(O)ccc2C1c1ccc(OCCN2CCOCC2)cc1` (configuration not stated), for which the half-maximal inhibitory concentration (IC50) on Estrogen receptor stood at 0.22 µM; at Estrogen receptor beta it was 2.44 µM; in the data set with MCF7 [1], 18.8 µM. Besides, in the data set with MCF7 [2], the Activity is 0%.
For the compound `CCOC(=O)C1=C(N)Oc2cc(O)ccc2C1c1ccc(OCC)cc1` (configuration not stated), in the data set on MCF7 [1], the IC50 is greater than 100 µM.
Consider `CCOC(=O)C1=C(N)Oc2cc(O)ccc2C1c1ccc(OCCN2CCCC2)cc1` (configuration not stated), for which the IC50 at Estrogen receptor was found to be 1.41 µM; at Estrogen receptor beta, 3.1 µM; with MCF7 [1], 27.3 µM. Also, the Activity in the data set with MCF7 [2] was found to be 0%.
Regarding `CCOC(=O)C1=C(N)Oc2cc(O)ccc2C1c1ccc(OCCN2CCCCC2)cc1` (configuration not stated), the half-life in data set [3], in data set [5] and in data set [6] was greater than 24 h throughout. Also, the values for the concentration for half-maximal inhibition (IC50) at Estrogen receptor, on Estrogen receptor beta and with MCF7 [1] were 0.02 µM, 0.06 µM and 8.75 µM, respectively. The remaining at 0.5 h in data set [4] came out at 27%. The Activity in the data set with MCF7 [2] is 0%.
Consider `N#CC1=C(N)Oc2cc(O)ccc2C1c1ccc(OCCN2CCOCC2)cc1` (configuration not stated), for which the IC50 was 14 µM at Estrogen receptor, greater than 50 µM at Estrogen receptor beta and 35.3 µM in the data set with MCF7 [1]. For the same compound, the Activity with MCF7 [2] stood at 0%.
In the case of `CCCCOC(=O)C1=C(N)Oc2cc(O)ccc2C1c1ccc(OCCN2CCCC2)cc1` (configuration not stated), the values for the IC50 at Estrogen receptor, on Estrogen receptor beta and in the data set with MCF7 [1] were 0.02 µM, 6.55 µM and 7.73 µM, respectively.
For the compound `COC(=O)C1=C(N)Oc2cc(O)ccc2C1c1ccc(OCCN2CCCCC2)cc1` (configuration not stated), the IC50 turned out to be 0.05 µM at Estrogen receptor, 0.22 µM on Estrogen receptor beta and 16.2 µM in the data set with MCF7 [1]. Also, the Activity in the data set with MCF7 [2] was 0%.
Regarding `COC(=O)C1=C(N)Oc2cc(O)ccc2C1c1ccc(O)cc1` (configuration not stated), the IC50 at Estrogen receptor was 0.79 µM; at Estrogen receptor beta, 10 µM; with MCF7 [1], greater than 100 µM.
On to `CC(C)(C)OC(=O)C1=C(N)Oc2cc(O)ccc2C1c1ccc(OCCN2CCCC2)cc1` (configuration not stated), for which the half-maximal inhibitory concentration (IC50) on Estrogen receptor was 0.01 µM; on Estrogen receptor beta, 0.67 µM; in the data set with MCF7 [1], 10 µM.
With `CC/C(=C(\c1ccccc1)c1ccc(OCCN(C)C)cc1)c1ccccc1` [TAMOXIFEN], in the data set on MCF7 [2], the Activity came to 13.4%.
